Experimental findings from ChEMBL document CHEMBL5032510, “Identification of Novel Fused Heteroaromatics-Based MALT1 Inhibitors by High-Throughput Screening to Treat B Cell Lymphoma” (J Med Chem, 2021) are described below.

For series [1], the system named is OCI-Ly1. The series is described as follows: Antiproliferative activity against human OCI-Ly1 cells assessed as inhibition of cell growth incubated for 72 hrs by Celltiter-Glo luminescent assay. It counts as functional. Put shortly:
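Exponentially growing cells were seeded at 1 × 10⁴ per 100 μL. HBL-1 and TMD8 were kept in RPMI with 10% FBS, 2 mM glutamine and 10 mM HEPES; OCI-LY1 in Iscove's medium with 20% FBS; all at 37 °C and 5% CO2. Cells were exposed to DMSO or 2-fold serial dilutions from 100 μM for 72 h, in triplicate on one plate. CellTiter-Glo luminescence was read after 1 h. Growth inhibition was calculated against control, accounting for initial cell number, and GI50 was fitted.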

The test system of series [2] is OCI-Ly1. The series is described as follows: Induction of apoptosis in human OCI-Ly1 cells assessed as dead cells at 10 uM measured after 24 hrs by Annexin V-FITC/ Propidium iodide staining based flow cytometry (reference value: 0.365%). It counts as functional.
Series [3] deals with TMD8. The series is described as follows: Induction of apoptosis in human TMD8 cells assessed as late apoptotic cells at 2 uM measured after 24 hrs by Annexin V-FITC/ Propidium iodide staining based flow cytometry (reference value: 2.19%). It counts as functional.
For series [4], the system named is OCI-Ly1. The series is described as follows: Induction of apoptosis in human OCI-Ly1 cells assessed as increase in cleaved caspase 3 level at 2 to 5 uM measured after 12 hrs by Western blot analysis. Format: functional, cell-based. The conditions noted are these: dose 2-5 µM. Put shortly:
(§1)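 HBL1, TMD8 or OCI-LY1 cells were exposed to DMSO or compound for 12 h. Cleaved PARP and caspase-3 were probed by western blot with HRP-conjugated secondary antibodies and chemiluminescent detection. Each lane held 20−75 μg total protein.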

The target of series [5] is Nuclear factor NF-kappa-B complex (Homo sapiens) (UniProt Q00653+P19838+Q04206). The series is described as follows: Inhibition of NF-kappaB signalling in human HBL1 cells assessed as reduction in phosphorylation of IkappaB-alpha at 8 uM preincubated for 30 mins followed by proteosome inhibitor MG-132 addition and measured after 2 hrs by Western blot analysis. Conditions: time 2.5 hrs. Format: cell-based. The method in brief:
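HBL1 cells were pretreated with compound (4 and 8 μM) for 30 min, then given 10 μM MG-132 for 2 h. Phospho-IκBα, IκBα and RelB were probed by western blot, with β-actin as loading control. Each lane held 20−75 μg total protein, with chemiluminescent detection.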

Series [6] can be described thus: Cmax in CD-1 mouse at 1 mg/kg, ip by LC-MS/MS analysis. The conditions noted are these: in vivo. Also on record: route intraperitoneal, dose 1 mg/kg. Format: ADME, organism-based. The method in brief: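 Compound formulated in 5% DMSO + 5% Tween-80 in 90% saline and given to male ICR (CD-1) mice (n = 9) at 10 mg/kg po, 1 mg/kg ip or 1 mg/kg iv. Blood was drawn via the jugular vein at set time points and held on ice. Plasma was separated by centrifugation and stored at −80 °C before PK parameters were derived.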

Series [7] has as its system OCI-Ly1. Briefly: Induction of apoptosis in human OCI-Ly1 cells assessed as late apoptotic cells at 5 uM measured after 24 hrs by Annexin V-FITC/ Propidium iodide staining based flow cytometry (reference value: 0.548%). It counts as functional.
A short description of series [8]: Induction of apoptosis in human HBL1 cells assessed as viable cells at 5 uM measured after 24 hrs by Annexin V-FITC/ Propidium iodide staining based flow cytometry (reference value: 88.1%). It counts as functional. The conditions noted are these: read-out: Activity.
A short description of series [9]: Induction of apoptosis in human HBL1 cells assessed as viable cells at 10 uM measured after 24 hrs by Annexin V-FITC/ Propidium iodide staining based flow cytometry (reference value: 88.1%). The conditions noted are these: read-out: Activity. Format: functional.
A short description of series [10]: Induction of apoptosis in human HBL1 cells assessed as late apoptosis at 10 uM measured after 24 hrs by Annexin V-FITC/ Propidium iodide staining based flow cytometry (reference value: 4.77%). It counts as functional.
Series [11] relates to TMD8. The series is described as follows: Induction of apoptosis in human TMD8 cells assessed as increase in cleaved caspase 3 level measured after 12 hrs by Western blot analysis. Format: functional, cell-based. Put shortly: as §1
Series [12] is described as follows: MRT (0 to t) in CD-1 mouse at 1 mg/kg, ip by LC-MS/MS analysis. It counts as ADME, organism-based. Conditions: in vivo. Put shortly: (§2)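 Male ICR (CD-1) mice (n = 9). Compound formulated in 5% DMSO + 5% Tween-80 in 90% saline and dosed 10 mg/kg po, 1 mg/kg ip or 1 mg/kg iv. Blood drawn from the jugular vein at set time points and held on ice. Plasma separated by centrifugation and stored at −80 °C before parameter derivation.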

The test system of series [13] is OCI-Ly1. The series is described as follows: Induction of apoptosis in human OCI-Ly1 cells assessed as viable cells at 10 uM measured after 24 hrs by Annexin V-FITC/ Propidium iodide staining based flow cytometry (reference value: 97.8%). Format: functional. The conditions noted are these: read-out: Activity.
Series [14] in a line: Oral bioavailability in CD-1 mouse at 10 mg/kg by LC-MS/MS analysis. Format: ADME, organism-based. The conditions noted are these: in vivo. Put shortly:
as §2

The subject of series [15] is HBL1. The series is described as follows: Induction of apoptosis in human HBL1 cells assessed as increase in cleaved PARP level measured after 12 hrs by Western blot analysis. It counts as functional, cell-based. The method in brief: as §1
In series [16] the target is T1, Mucosa-associated lymphoid tissue lymphoma translocation protein 1 (Homo sapiens) (UniProt Q9UDY8).
T1 sequence (whole entry): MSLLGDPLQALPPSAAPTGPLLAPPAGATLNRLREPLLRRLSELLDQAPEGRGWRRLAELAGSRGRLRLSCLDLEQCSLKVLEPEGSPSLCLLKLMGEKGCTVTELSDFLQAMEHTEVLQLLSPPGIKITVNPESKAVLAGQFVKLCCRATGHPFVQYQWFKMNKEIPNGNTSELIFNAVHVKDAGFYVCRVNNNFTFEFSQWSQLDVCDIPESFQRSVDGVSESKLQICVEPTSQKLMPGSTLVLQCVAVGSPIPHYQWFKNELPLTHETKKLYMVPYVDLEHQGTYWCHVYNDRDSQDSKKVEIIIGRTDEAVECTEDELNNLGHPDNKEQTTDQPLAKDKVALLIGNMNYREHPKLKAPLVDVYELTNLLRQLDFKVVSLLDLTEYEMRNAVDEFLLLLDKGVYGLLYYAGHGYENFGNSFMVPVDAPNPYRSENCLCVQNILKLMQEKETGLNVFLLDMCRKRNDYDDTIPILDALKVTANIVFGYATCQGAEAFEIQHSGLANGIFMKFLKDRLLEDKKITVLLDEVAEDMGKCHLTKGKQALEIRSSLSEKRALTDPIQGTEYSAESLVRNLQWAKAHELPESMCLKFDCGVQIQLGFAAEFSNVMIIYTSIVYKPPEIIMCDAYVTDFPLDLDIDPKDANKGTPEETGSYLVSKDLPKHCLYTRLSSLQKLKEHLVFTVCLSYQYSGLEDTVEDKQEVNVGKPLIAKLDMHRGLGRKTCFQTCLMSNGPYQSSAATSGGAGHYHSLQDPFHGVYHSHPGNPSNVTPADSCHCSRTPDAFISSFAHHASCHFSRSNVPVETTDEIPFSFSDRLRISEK
The series is described as follows: Inhibition of MALT1 in human HBL1 cells assessed as decrease in RelB substrate cleavage at 8 uM preincubated for 30 mins followed by proteosome inhibitor MG-132 addition and measured after 2 hrs by Western blot analysis. Conditions: time 2.5 hrs. Format: cell-based. Put shortly:
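Cells were grown in RPMI with 10% FBS, 2 mM glutamine and 10 mM HEPES at 37 °C, 5% CO₂. Pretreated 30 min with compound (4 and 8 μM), then 10 μM MG-132 for 2 h. 20−75 μg total protein run on SDS-PAGE, blotted to PVDF, probed for RelB, detected by HRP chemiluminescence. β-actin was the loading control.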

Activity calls are given as the source filed them. No cut-off for these calls is given here.

Sequence of Nuclear factor NF-kappa-B complex (Homo sapiens) (P19838 whole entry, looked up): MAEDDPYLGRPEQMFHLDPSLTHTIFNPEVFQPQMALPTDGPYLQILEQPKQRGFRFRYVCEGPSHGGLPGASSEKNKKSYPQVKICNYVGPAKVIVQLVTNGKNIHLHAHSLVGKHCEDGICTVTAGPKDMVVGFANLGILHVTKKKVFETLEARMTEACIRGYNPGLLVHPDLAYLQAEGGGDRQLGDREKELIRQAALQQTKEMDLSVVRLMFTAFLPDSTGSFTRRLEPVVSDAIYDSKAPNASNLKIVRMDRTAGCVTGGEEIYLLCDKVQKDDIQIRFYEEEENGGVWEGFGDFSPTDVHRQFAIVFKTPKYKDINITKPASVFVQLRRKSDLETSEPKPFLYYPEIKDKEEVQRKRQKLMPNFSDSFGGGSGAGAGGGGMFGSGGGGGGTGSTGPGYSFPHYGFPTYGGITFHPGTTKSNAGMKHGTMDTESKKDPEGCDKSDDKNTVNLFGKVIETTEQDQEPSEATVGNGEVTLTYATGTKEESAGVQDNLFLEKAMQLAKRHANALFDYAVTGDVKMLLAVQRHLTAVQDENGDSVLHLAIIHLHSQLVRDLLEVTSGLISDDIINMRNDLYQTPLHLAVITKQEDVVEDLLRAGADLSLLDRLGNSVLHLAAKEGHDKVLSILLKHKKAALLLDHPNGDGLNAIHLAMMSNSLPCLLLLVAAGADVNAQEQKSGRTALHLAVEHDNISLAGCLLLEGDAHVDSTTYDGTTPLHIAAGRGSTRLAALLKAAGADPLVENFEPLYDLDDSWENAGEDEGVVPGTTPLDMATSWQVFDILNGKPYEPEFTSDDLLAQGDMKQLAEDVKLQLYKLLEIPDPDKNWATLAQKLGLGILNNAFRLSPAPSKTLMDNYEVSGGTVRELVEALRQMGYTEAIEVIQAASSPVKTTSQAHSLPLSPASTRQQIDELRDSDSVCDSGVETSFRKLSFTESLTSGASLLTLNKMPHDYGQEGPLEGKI
Sequence of Nuclear factor NF-kappa-B complex (Homo sapiens) (Q00653 whole entry, looked up): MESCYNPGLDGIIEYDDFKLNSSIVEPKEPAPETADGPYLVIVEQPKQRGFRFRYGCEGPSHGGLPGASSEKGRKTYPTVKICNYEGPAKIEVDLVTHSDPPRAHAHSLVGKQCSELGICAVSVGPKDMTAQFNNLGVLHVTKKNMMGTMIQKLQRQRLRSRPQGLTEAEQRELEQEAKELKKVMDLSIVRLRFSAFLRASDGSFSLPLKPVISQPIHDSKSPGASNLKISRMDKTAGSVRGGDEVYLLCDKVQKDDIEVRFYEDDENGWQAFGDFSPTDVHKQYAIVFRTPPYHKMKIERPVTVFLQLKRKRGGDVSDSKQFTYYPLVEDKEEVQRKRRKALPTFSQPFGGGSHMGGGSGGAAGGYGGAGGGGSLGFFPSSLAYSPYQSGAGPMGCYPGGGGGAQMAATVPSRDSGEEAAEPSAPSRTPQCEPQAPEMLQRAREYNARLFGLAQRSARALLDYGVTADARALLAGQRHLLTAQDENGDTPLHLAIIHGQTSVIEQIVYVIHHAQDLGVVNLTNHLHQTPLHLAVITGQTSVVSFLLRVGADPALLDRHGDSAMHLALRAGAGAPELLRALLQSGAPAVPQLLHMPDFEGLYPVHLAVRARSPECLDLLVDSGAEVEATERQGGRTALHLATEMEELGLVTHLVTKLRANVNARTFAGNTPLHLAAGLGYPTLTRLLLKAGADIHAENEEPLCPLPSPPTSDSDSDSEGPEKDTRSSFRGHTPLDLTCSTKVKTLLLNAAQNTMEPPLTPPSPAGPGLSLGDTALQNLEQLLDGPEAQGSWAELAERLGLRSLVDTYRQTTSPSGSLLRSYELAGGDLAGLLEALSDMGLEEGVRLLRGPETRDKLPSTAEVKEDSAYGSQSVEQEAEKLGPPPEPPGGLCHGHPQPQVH
Sequence of Nuclear factor NF-kappa-B complex (Homo sapiens) (Q04206 whole entry, looked up): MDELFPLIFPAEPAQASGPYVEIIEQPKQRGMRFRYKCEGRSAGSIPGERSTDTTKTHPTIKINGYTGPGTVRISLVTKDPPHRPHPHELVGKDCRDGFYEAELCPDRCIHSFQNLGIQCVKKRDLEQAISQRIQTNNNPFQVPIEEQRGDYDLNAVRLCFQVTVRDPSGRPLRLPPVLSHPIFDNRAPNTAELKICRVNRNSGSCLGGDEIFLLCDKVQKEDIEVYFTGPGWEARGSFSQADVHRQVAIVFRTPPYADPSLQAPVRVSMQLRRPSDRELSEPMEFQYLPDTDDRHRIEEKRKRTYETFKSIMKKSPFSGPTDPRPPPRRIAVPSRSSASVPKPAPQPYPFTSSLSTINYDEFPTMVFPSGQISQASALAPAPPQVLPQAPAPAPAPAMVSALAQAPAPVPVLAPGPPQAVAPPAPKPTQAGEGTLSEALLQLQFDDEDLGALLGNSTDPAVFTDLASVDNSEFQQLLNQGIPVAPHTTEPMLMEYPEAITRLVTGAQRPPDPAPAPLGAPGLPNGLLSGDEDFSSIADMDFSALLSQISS

As for `COc1ccc(OC)c(NC(=O)c2sc(=S)n(-c3ccc(C(F)(F)F)cc3)c2NC(=O)CCl)c1`, the GI50 in [1] came out at 10.7 µM. The Activity in series [2] was 0.337%; in series [3] it was 2.54%; in [7], 0.774%; in [10] it was 35%; in series [11], “Dose-Dependent Effect”; in series [15], “Dose-Dependent Effect”. In addition, the outcome in series [4] was inactive. The inhibition result in series [5] and in [16] was “Active” each time. This compound also registered a Cmax in [6] of 336 ng/mL. In addition, the viability at 5 µM in series [8] was determined as 38.8%. The results for the viability at 10 µM in [9] and in series [13] were 6.11% and 95.5%, respectively. Also, the MRT last in series [12] worked out at 5.95 h. Besides, the bioavailability in series [14] came to 110%.
